Data from ChEMBL document CHEMBL1671784 (J Med Chem, 2011).
Active and inactive are the calls of the source.

Key:
Rattus norvegicus [1] = assay: Antinociceptive activity in sc dosed Sprague-Dawley rat assessed as thermal-stimulus induced tail flick latency after 0.5 hrs; type: functional
Rattus norvegicus [2] = assay: Antinociceptive activity in sc dosed Sprague-Dawley rat assessed as thermal-stimulus induced tail flick latency after 1 hrs; type: functional
Rattus norvegicus [3] = assay: Antinociceptive activity in sc dosed Sprague-Dawley rat assessed as thermal-stimulus induced tail flick latency after 2 hrs; type: functional
Rattus norvegicus [4] = assay: Antinociceptive activity in Sprague-Dawley rat inflammatory model assessed as paw withdrawal latency at 183 nmol/kg, sc administered post carrageenan challenge; type: functional, organism-based
Mu-type opioid receptor = Mu-type opioid receptor (Rattus norvegicus, UniProt P33535); assay: Displacement of [3H]DAMGO from mu opioid receptor in Sprague-Dawley rat brain membrane by liquid scintillation counting; type: cell membranes
Sequence of Mu-type opioid receptor (P33535 whole entry): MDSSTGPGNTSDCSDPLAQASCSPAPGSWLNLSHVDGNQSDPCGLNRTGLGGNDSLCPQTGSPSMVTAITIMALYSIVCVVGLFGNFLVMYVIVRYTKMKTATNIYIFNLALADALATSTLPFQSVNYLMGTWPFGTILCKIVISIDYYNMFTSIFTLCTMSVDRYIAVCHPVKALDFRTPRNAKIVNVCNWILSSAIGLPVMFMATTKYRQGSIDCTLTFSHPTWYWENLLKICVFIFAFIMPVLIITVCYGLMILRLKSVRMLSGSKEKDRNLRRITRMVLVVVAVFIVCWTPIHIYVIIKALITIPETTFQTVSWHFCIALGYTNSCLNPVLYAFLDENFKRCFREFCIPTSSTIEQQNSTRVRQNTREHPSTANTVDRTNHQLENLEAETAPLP

[5] = target: Kappa-type opioid receptor (Cavia porcellus, UniProt P41144); assay: Displacement of [3H][Ile5,6]deltorphin 2 from delta opioid receptor in Sprague-Dawley rat brain membrane by liquid scintillation counting; type: cell membranes
Sequence of Kappa-type opioid receptor (P41144 whole entry): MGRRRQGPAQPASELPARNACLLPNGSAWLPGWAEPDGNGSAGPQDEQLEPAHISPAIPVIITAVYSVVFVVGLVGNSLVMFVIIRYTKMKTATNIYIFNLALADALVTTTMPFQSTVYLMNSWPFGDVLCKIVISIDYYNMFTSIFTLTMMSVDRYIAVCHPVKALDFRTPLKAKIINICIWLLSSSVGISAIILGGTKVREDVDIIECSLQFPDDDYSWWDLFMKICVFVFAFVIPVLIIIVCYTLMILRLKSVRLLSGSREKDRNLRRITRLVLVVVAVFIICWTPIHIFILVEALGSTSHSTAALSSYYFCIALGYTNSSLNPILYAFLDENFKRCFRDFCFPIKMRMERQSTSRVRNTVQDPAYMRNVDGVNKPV

[6] = Displacement of [3H]U69593 from kappa opioid receptor in guinea pig brain membrane by liquid scintillation counting; type: cell membranes, Cavia porcellus
Rattus norvegicus [7] = assay: Antinociceptive activity in sc dosed Sprague-Dawley rat assessed as thermal-stimulus induced tail flick latency after 3 hrs; type: functional
Rattus norvegicus [8] = species: Rattus norvegicus; conditions: Sprague-Dawley, at 426 nmol/kg
Rattus norvegicus [9] = species: Rattus norvegicus; conditions: Sprague-Dawley, at 426 nmol/kg; remark: listed apart in the source
Rattus norvegicus [10] = assay: Antinociceptive activity in sc dosed Sprague-Dawley rat assessed as thermal-stimulus induced tail flick latency relative to morphine; type: functional
Rattus norvegicus [11] = assay: Antinociceptive activity in Sprague-Dawley rat inflammatory model assessed as paw withdrawal latency at 170 nmol/kg, sc administered post carrageenan challenge; type: functional, organism-based
How it was run: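 Male Sprague-Dawley rats (250 g), unanesthetized; unilateral inflammation from 100 μL 1% carrageenan into the right hindpaw plantar surface. At 3 h post-carrageenan, compound given sc in 0.9% saline (100 μL); saline controls; 4–7 rats per group. Randall–Selitto paw pressure (blunt wedge piston, 48 g/s, 20 s cutoff) applied to the dorsal paw. Response is % change in withdrawal latency from the 3 h pre-drug value.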

Row | SMILES | ED50 (Rattus norvegicus [1]) [µmol/kg] | ED50 (Rattus norvegicus [2]) [µmol/kg] | ED50 (Rattus norvegicus [3]) [µmol/kg] | Activity (Rattus norvegicus [4]) | Ki (Mu-type opioid receptor) [nM] | Ki [5] [nM] | Ki [6] [nM] | ED50 (Rattus norvegicus [7]) [µmol/kg] | inhibition (Rattus norvegicus [8]) | inhibition (Rattus norvegicus [9]) | fold change (FC) (Rattus norvegicus [10]) | Activity (Rattus norvegicus [11])
1 | CO[C@@]12CC[C@@H](NCC(=O)O)[C@@H]3Oc4c(O)ccc5c4[C@@]31CCN(C)[C@@H]2C5 | 0.0508 | 0.029 | 0.0433 | Active |  |  |  |  |  |  |  | 
2 | CC(C)(C)OC(=O)CN[C@@H]1CC[C@@]2(OCCCc3ccccc3)[C@H]3Cc4ccc(O)c5c4[C@@]2(CCN3CC2CC2)[C@H]1O5 | 0.0338 | 0.0268 | 0.0344 |  | 1.01 | 1.77 | 0.4 | 0.056 |  |  |  | 
3 | C=CC[N+]1(C)CC[C@]23c4c5ccc(O)c4O[C@H]2C(=O)CC[C@@]3(O)[C@H]1C5 (stereo partly drawn) |  |  |  |  |  |  |  |  | Active | Active |  | 
4 | CN1CC[C@]23c4c5ccc(O)c4O[C@H]2[C@H](NCC(=O)OC(C)(C)C)CC[C@@]3(OCCCc2ccccc2)[C@H]1C5 | 0.164 | 0.0923 | 0.124 |  | 1.03 | 2.02 | 0.92 | 0.189 |  |  | 66 | 
5 | Cl.Cl.O=C(O)CN[C@H]1CC[C@@]2(OCCCc3ccccc3)[C@H]3Cc4ccc(O)c5c4[C@@]2(CCN3CC2CC2)[C@H]1O5 | 1.39 | 0.349 | 0.433 |  | 0.27 | 0.64 | 0.33 | 0.543 |  |  | 17 | 
6 | CC(C)(C)OC(=O)CN[C@H]1CC[C@@]2(OCCCc3ccccc3)[C@H]3Cc4ccc(O)c5c4[C@@]2(CCN3CC2CC2)[C@H]1O5 | 0.365 | 0.348 | 0.363 |  | 1.38 | 1.49 | 1.11 | 0.427 |  |  | 17 | 
7 | Cl.Cl.O=C(O)CN[C@@H]1CC[C@@]2(OCCCc3ccccc3)[C@H]3Cc4ccc(O)c5c4[C@@]2(CCN3CC2CC2)[C@H]1O5 | 1.56 | 0.183 | 0.147 |  | 0.2 | 0.65 | 0.35 |  |  |  | 41 | 
8 | CO[C@@]12CC[C@H](NCC(=O)O)[C@@H]3Oc4c(O)ccc5c4[C@@]31CCN(C)[C@@H]2C5 | 0.137 | 0.0585 | 0.143 |  |  |  |  | 0.437 |  |  |  | 
9 | CN1CC[C@]23c4c5ccc(O)c4O[C@@]2(C)C(=O)CC[C@@]3(OCCCc2ccccc2)[C@H]1C5 |  |  |  |  |  | 0.54 | 0.14 |  |  |  |  | 
10 | CN1CC[C@]23c4c5ccc(O)c4O[C@H]2[C@H](NCC(=O)O)CC[C@@]3(OCCCc2ccccc2)[C@H]1C5 |  |  |  |  |  |  |  |  |  |  |  | Active
11 | CN1CC[C@]23c4c5ccc(O)c4O[C@H]2[C@@H](O)C=C[C@H]3[C@H]1C5 [MORPHINE] | 6.05 | 7.63 | 13.3 |  |  |  |  |  |  |  |  | 
12 | CN1CC[C@]23c4c5ccc(O)c4O[C@H]2[C@@H](NCC(=O)OC(C)(C)C)CC[C@@]3(OCCCc2ccccc2)[C@H]1C5 | 0.0635 | 0.0583 | 0.084 |  | 1.4 | 1.26 | 1.01 | 0.148 |  |  | 104 | 
13 | CN1CC[C@]23c4c5ccc(O)c4O[C@H]2[C@@H](NCC(=O)O)CC[C@@]3(OCCCc2ccccc2)[C@H]1C5 |  |  |  |  |  |  |  |  |  |  |  | Active
